This passage reports IC50, inhibition in vivo and Survival results from ChEMBL document CHEMBL1134502, “Aromatic quinolinecarboxamides as selective, orally active antibody production inhibitors for prevention of acute xenograft rejection” (J Med Chem, 2001).

SMILES strings stand for the structures. Bounds are passed on as bounds.

One assay deals with Jurkat. The assay is described as follows: In vitro inhibition of Jurkat cell proliferation. The format is functional, cell-based. As to conditions: Homo sapiens. In short, it runs like this: (§1)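 Murine B-cells stimulated with TNP-LPS (T-cell-independent type 1) were read for antibody production, the mouse MLR for T-cell activity, and Jurkat proliferation for cytotoxicity. Values are IC50 ± SE in µM, the mean of at least four independent determinations.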

The species entered for assay [1] is Mus musculus. The assay is described as follows: In vitro T-cell immunosuppressive activity in the mouse mixed lymphocyte reaction (MLR). The assay is classed as functional. In short, it runs like this: as §1
The test system of assay [2] is Mus musculus. Put plainly: In vivo inhibition of TNP-specific immunoglobulin G production at 10 mg/kg/day oral administration. The format is functional. In a few lines:
(§2)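 OF1 mice were immunized iv with TNP-LPS and dosed on day 0 plus the three following days (four doses). The sc vehicle was polyethoxylated castor oil/EtOH; the po vehicle was Labrafil/EtOH/corn oil. Mice were bled on day 6, and serum DNP-specific IgM or IgG was titred by ELISA on DNP-BSA plates at a defined OD405.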

In assay [3] the test system is Mus musculus. Put plainly: In vivo inhibition of TNP-specific immunoglobulin G production at 3 mg/kg/day subcutaneous administration. The assay is classed as functional. As to conditions: sc. In a few lines: as §2
Assay [4] concerns Mus musculus. The assay is described as follows: In vivo inhibition of TNP-specific immunoglobulin G production at 30 mg/kg/day subcutaneous administration. The assay is classed as functional. To be noted: sc. In short, it runs like this: as §2
Assay [5] has as its system Mus musculus. Put plainly: In vivo inhibition of TNP-specific immunoglobulin G production at 50 mg/kg/day subcutaneous administration. The assay is classed as functional. To be noted: sc. In a few lines:
as §2

In assay [6] the test system is Mus musculus. Put plainly: In vivo inhibition of TNP-specific immunoglobulin M production at 10 mg/kg/day, po. The assay is classed as functional. In a few lines:
as §2

The test system of assay [7] is Mus musculus. The assay is described as follows: In vivo inhibition of TNP-specific immunoglobulin M production at 3 mg/kg/day, sc. The assay is classed as functional. To be noted: route subcutaneous. In short, it runs like this: as §2
Assay [8] deals with Mus musculus. The assay is described as follows: In vivo inhibition of TNP-specific immunoglobulin M production at 30 mg/kg/day, sc. The format is functional. As to conditions: route subcutaneous. In a few lines: as §2
Assay [9] has as its system Mus musculus. Put plainly: In vivo inhibition of TNP-specific immunoglobulin M production at 50 mg/kg/day, sc. The assay is classed as functional. To be noted: route subcutaneous. In a few lines:
as §2

The subject of assay [10] is Mus musculus. The assay is described as follows: Survival period of mice in days after xenotransplantation and for a dose of 3 mg/kg (Histology = antibody-mediated rejection). The format is functional.
The subject of assay [11] is Mus musculus. The assay is described as follows: Survival period of mice in days after xenotransplantation and for a dose of 30 mg/kg (Histology = antibody-mediated rejection, Chronic rejection). The assay is classed as functional.
The test system of assay [12] is Mus musculus. The assay is described as follows: Survival period of mice in days after xenotransplantation and for a dose of 50 mg/kg (Histology = no antibody-mediated rejection). The format is functional.
The nature of assay [13]: In vitro inhibition of Ab formation from trinitrophenyl-lipopolysaccharide (TNP-LPS) B-cells. The assay is classed as functional. To be noted: Mus musculus. In a few lines: as §1

By IC50 is commonly meant the concentration needed to halve the response being measured. Read a high IC50 as lower potency. `C/C=C/C[C@@H](C)[C@@H](O)[C@H]1C(=O)N[C@@H](CC)C(=O)N(C)CC(=O)N(C)[C@@H](CC(C)C)C(=O)N[C@@H](C(C)C)C(=O)N(C)[C@@H](CC(C)C)C(=O)N[C@@H](C)C(=O)N[C@H](C)C(=O)N(C)[C@@H](CC(C)C)C(=O)N(C)[C@@H](CC(C)C)C(=O)N(C)[C@@H](C(C)C)C(=O)N1C` [CYCLOSPORINE] showed an IC50 in the assay on Jurkat above 10 µM.

For orientation: inhibition in vivo means the change of the read-out against control, counted positive when it falls. Read a high inhibition in vivo as strong suppression. With `Cc1oncc1C(=O)Nc1ccc(C(F)(F)F)cc1` [LEFLUNOMIDE], the concentration for half-maximal inhibition (IC50) came to 34.6 µM with Jurkat, 11.4 µM in the assay listed under Mus musculus [1] and 5.1 µM in assay [13]. Further, the inhibition in vivo at 10 mg/kg/day with Mus musculus [2] is below 0%; in the assay on Mus musculus [6], 5%. Besides, the inhibition in vivo at 3 mg/kg/day with Mus musculus [3] and in the assay with Mus musculus [7] was below 0% throughout. The inhibition in vivo at 30 mg/kg/day in the assay on Mus musculus [4] was 39%; in the assay on Mus musculus [8] it was 37%. The inhibition in vivo at 50 mg/kg/day in the assay with Mus musculus [5] worked out at 85%; in the assay on Mus musculus [9], 71%. Moreover, the Survival was 7 days in the assay on Mus musculus [10], above 7 days with Mus musculus [11] and above 28 days with Mus musculus [12].
